Each structure is given as a SMILES string.

What is called IC50 is the concentration that inhibits the measured activity by half.

The target in the first assay is T1, Proteasome Macropain subunit MB1 (Homo sapiens, UniProt P28074).
T1 sequence (P28074 whole entry): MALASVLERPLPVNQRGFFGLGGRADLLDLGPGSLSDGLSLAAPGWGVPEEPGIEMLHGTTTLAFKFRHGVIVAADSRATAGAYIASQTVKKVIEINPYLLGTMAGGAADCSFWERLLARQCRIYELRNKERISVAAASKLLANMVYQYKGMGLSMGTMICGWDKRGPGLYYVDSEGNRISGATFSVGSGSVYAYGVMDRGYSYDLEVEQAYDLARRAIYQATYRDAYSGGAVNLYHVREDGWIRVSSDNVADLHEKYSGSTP
Kind of assay: Inhibition of human 20S proteasome chymotryptic-like activity using Suc-LLVY-AMC as substrate measured for 30 mins by fluorescence assay. The gist of the method:
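Purified human 20S proteasome (1 nM) in 50 mM Tris-HCl pH 7.5 with 0.03% SDS and 50 μM fluorogenic substrate (Suc-LLVY-AMC for CT-L, Z-ARR-AMC for T-L, Z-LLE-AMC for casp-L), 37 °C. Maximum fluorescence increase per minute gave specific activity; IC50 taken from the linear portion of the curves.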
With `Cc1cnc2ccccc2c1`, the IC50 is above 25 µM.

Consider `CCCCc1ccc2cc(N(C)C)ccc2n1`, for which the IC50 was above 25 µM.

`Cc1nc2ccc(Cl)cc2cc1C1=CCCCC1` gave an IC50 above 25 µM.

With `Cc1nc2cc(Cl)cc(Cl)c2cc1C1=CCCCC1`, the IC50 is above 25 µM.

As to `CN(C)c1ccc2nc(-c3ccccc3)c(-c3ccccc3)cc2c1`, the IC50 was above 25 µM.

Consider `Cc1nc2ccc(C(C)C)cc2cc1-c1ccccc1`, for which the IC50 is above 25 µM.

As to `COc1ccc2nc(C)c(C3=CCCCC3)cc2c1`, the half-maximal inhibitory concentration (IC50) is above 25 µM.

`Cc1nc2cc(Br)cc(Br)c2cc1C1=CCCCC1`: the IC50 is above 25 µM.

The compound `c1ccc(-c2cnc3ccccc3c2)cc1` registered an IC50 above 25 µM.

In turn, `Cc1nc2ccccc2cc1C1=CCCCC1` showed an IC50 above 25 µM.

With `Cc1nc2ccc(N3CCCCC3)cc2cc1C1=CCCCC1`, 5.4 µM corresponded to half-maximal inhibition (IC50).

The compound `Cc1nc2ccc(N3CCOCC3)cc2cc1C1=CCCCC1` had an IC50 of 9.1 µM.

In turn, `C=C(C)c1cc2c(C)cc(C)cc2nc1CC` showed an IC50 above 25 µM.

For the compound `Cc1nc2ccc(F)cc2cc1C1=CCCCC1`, the IC50 is above 25 µM.

For the compound `CN(C)c1ccc2ncc(C(C)(C)C)cc2c1`, the IC50 was above 25 µM.

Take `Cc1nc2ccc(Br)cc2cc1-c1ccccc1`: the IC50 is above 25 µM.

As to `Cc1cc(C)c2cc(-c3ccccc3)c(-c3ccccc3)nc2c1`, the IC50 was above 25 µM.

With `Cc1ccc2ccccc2n1` [QUINALDINE], the IC50 is above 25 µM.

The next assay deals with T1, Proteasome Macropain subunit MB1. Kind of assay: Inhibition of human 20S proteasome chymotryptic-like activity using Suc-LLVY-AMC as substrate assessed as fluorescence quinching control by fluorescence assay.
As for `CN(C)c1ccc2nc(-c3ccccc3)c(-c3ccccc3)cc2c1`, the IC50 came to 2.3 µM.

Tested on in the next assay: not listed separately
Kind of assay: Inhibition of human 20s proteasome in human TNFalpa stimulated NF-kappaB-luc expressing HeLa cells assessed as suppression of NF-kappaB mediated gene expression preincubated for 30 min followed by TNFalpha stimulation measured after 8 hrs by steady-Glo luciferase assay. Format: cell-based. The gist of the method:
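HeLa NF-κB-luc cells were seeded in DMEM with 5% FBS and hygromycin B. After 24 h the medium was swapped for serum-free DMEM with antibiotics. Cells were pretreated 30 min at 37 °C, 5% CO2 with compound (final 50, 25, 12.5, 6.25, 3.13, 1.56 μM), vehicle 1% DMSO, or 50 μM MG-132 as positive control. TNF-α (25 ng/mL final) was then added for 8 h. Firefly luciferase was read by Steady-Glo, normalized to TNF-α stimulation. Average of 2 independent experiments.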
With `Cc1cc(C)c2cc(C3=CCCCC3)c(C)nc2c1`, the IC50 was 12.1 µM.

The values are drawn from ChEMBL document CHEMBL3804753, “Substituted quinolines as noncovalent proteasome inhibitors” (Bioorg Med Chem, 2016).
